In brackets after ≈: the same amount, converted by molar mass.
How the values were obtained:
Rattus norvegicus [1] = test: Peripheral plasma levels in rats after oral administration of 100 mg/kg dose for 0.25 hr; assay type: functional, organism-based; parameters: dose 100 mg/kg
How it was run: (§1)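 Rats received 100 mg/kg orally and were sampled for peripheral plasma. Concentrations were measured by Micrococcus luteus agar-diffusion microbiological assay in Antibiotic Medium 1, with zone sizes converted using the standard curve for the appropriate compound. Each value is the average of three rats per time point.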

[2] = test system: Staphylococcus epidermidis; test: In vitro antimicrobial activity against Staphylococcus epidermidis EPI1; assay type: functional
Streptococcus pyogenes [3] = test: In vivo effective dose against experimental infections in rodent caused by Streptococcus pyogenes C203 when administered sc; assay type: functional
Rattus norvegicus [4] = test: Peripheral plasma levels in rats after oral administration of 100 mg/kg dose for 2 hr; assay type: functional, organism-based; parameters: dose 100 mg/kg; how it was run: as §1
Rattus norvegicus [5] = test: Peripheral plasma levels in rats after oral administration of 100 mg/kg dose for 0.5 hr; assay type: functional, organism-based; parameters: dose 100 mg/kg; how it was run: as §1
Streptococcus pyogenes [6] = test: In vitro antimicrobial activity against Streptococcus pyogenes C203; assay type: functional
Enterococcus faecium = test: In vitro antimicrobial activity against Streptococcus faecium X66; assay type: functional, streptococcus fae-cium
Streptococcus pneumoniae [7] = test: In vitro antimicrobial activity against Streptococcus pneumoniae; assay type: functional
Staphylococcus aureus [8] = test: In vitro antimicrobial activity against Staphylococcus aureus X1; assay type: functional
Rattus norvegicus [9] = test: Peripheral plasma levels in rats after oral administration of 100 mg/kg dose for 4 hr; assay type: functional, organism-based; parameters: dose 100 mg/kg; how it was run: as §1
Rattus norvegicus [10] = test: Peripheral plasma levels in rats after oral administration of 100 mg/kg dose for 1 hr; assay type: functional, organism-based; parameters: dose 100 mg/kg; how it was run: as §1
Streptococcus [11] = test: In vitro antimicrobial activity against aerobic bacteria Streptococcus D 2041; assay type: functional
Streptococcus [12] = test: In vitro antimicrobial activity against aerobic bacteria Streptococcus D 8043; assay type: functional
Staphylococcus aureus [13] = test: In vitro antimicrobial activity against aerobic bacteria Staphylococcus aureus V140,; assay type: functional
Haemophilus influenzae [14] = test: In vitro antimicrobial activity against aerobic bacteria Haemophilus influenzae 76; assay type: functional
Mus musculus [15] = test: Peripheral plasma levels in mice after oral administration of 100 mg/kg dose for 1 hr; assay type: functional, organism-based; parameters: dose 100 mg/kg
How it was run: (§2)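 Mice were given the compound orally and sampled for peripheral plasma at each time point. Plasma was assayed microbiologically against Micrococcus luteus seeded in Antibiotic Medium 1. Inhibition zone sizes were read, and concentrations were calculated from each compound's own standard curve. Each value is the mean of five mice per time point.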

Haemophilus influenzae [16] = test: In vitro antimicrobial activity against Haemophilus influenzae.; assay type: functional
Mus musculus [17] = test: Peripheral plasma levels in mice after oral administration of 100 mg/kg dose for 0.5 hr; assay type: functional, organism-based; parameters: dose 100 mg/kg; how it was run: as §2
Streptococcus [18] = test: In vitro antimicrobial activity against aerobic bacteria Streptococcus D 9960; assay type: functional
Streptococcus pneumoniae [19] = test: In vitro antimicrobial activity against aerobic bacteria Streptococcus pneumoniae B1-438; assay type: functional, streptococcus pneum
Streptococcus [20] = test: In vitro antimicrobial activity against aerobic bacteria Streptococcus G Kruder; assay type: functional; settings: Streptococcus; read-out: MIC
[21] = test system: Staphylococcus epidermidis; test: In vitro antimicrobial activity against aerobic bacteria Streptococcus epi 270; assay type: functional
Streptococcus viridans = test: In vitro antimicrobial activity against aerobic bacteria Streptococcus viridans 9943; assay type: functional
Staphylococcus aureus [22] = test: In vitro antimicrobial activity against aerobic bacteria Staphylococcus aureus X400; assay type: functional
Mus musculus [23] = test: Peripheral plasma levels in mice after oral administration of 100 mg/kg dose for 2 hr; assay type: functional, organism-based; parameters: dose 100 mg/kg; how it was run: as §2
Streptococcus sanguinis = test: In vitro antimicrobial activity against aerobic bacteria Streptococcus sanguis MX132; assay type: functional
Haemophilus influenzae [24] = test: In vitro antimicrobial activity against aerobic bacteria Haemophilus influenzae MX366,; assay type: functional
Streptococcus [25] = test: In vitro antimicrobial activity against aerobic bacteria Streptococcus C 24; assay type: functional
Mus musculus [26] = test: Peripheral plasma levels in mice after oral administration of 100 mg/kg dose for 4 hr; assay type: functional, organism-based; parameters: dose 100 mg/kg; how it was run: as §2
Streptococcus pyogenes [27] = test: In vivo effective dose against experimental infections in rodent caused by Streptococcus pyogenes C203 when administered orally; assay type: functional; settings: po
Staphylococcus aureus [28] = test: In vitro antimicrobial activity against aerobic bacteria Staphylococcus aureus V135; assay type: functional
Streptococcus [29] = test: In vitro antimicrobial activity against aerobic bacteria Streptococcus B 14; assay type: functional
Mus musculus [30] = test: Peripheral plasma levels in mice after oral administration of 50 mg/kg dose for 1 hr; assay type: functional, organism-based; parameters: dose 50 mg/kg; how it was run: as §2
Staphylococcus aureus [31] = test: In vitro antimicrobial activity against aerobic bacteria Staphylococcus aureus 513E; assay type: functional
Mus musculus [32] = test: Peripheral plasma levels in mice after oral administration of 100 mg/kg dose for 0.25 hr; assay type: functional, organism-based; parameters: dose 100 mg/kg; how it was run: as §2
Streptococcus [33] = test: In vitro antimicrobial activity against aerobic bacteria Streptococcus B 8; assay type: functional
[34] = test system: Staphylococcus epidermidis; test: In vitro antimicrobial activity against aerobic bacteria Streptococcus epi 222; assay type: functional
Staphylococcus aureus [35] = test: In vitro antimicrobial activity against aerobic bacteria Staphylococcus aureus V41; assay type: functional
Streptococcus [36] = test: In vitro antimicrobial activity against aerobic bacteria Streptococcus B 5; assay type: functional
Mus musculus [37] = test: Peripheral plasma levels in mice after oral administration of 50 mg/kg dose for 2 hr; assay type: functional, organism-based; parameters: dose 50 mg/kg; how it was run: as §2
Mus musculus [38] = test: Peripheral plasma levels in mice after oral administration of 50 mg/kg dose for 0.25 hr; assay type: functional, organism-based; parameters: dose 50 mg/kg; how it was run: as §2
Mus musculus [39] = test: Peripheral plasma levels in mice after oral administration of 50 mg/kg dose for 0.5 hr; assay type: functional, organism-based; parameters: dose 50 mg/kg; how it was run: as §2

## CC[C@H]1OC(=O)C[C@@H](O)[C@H](C)[C@@H](O[C@@H]2O[C@H](C)[C@@H](O)[C@H](N(C)C)[C@H]2O)[C@@H](CCSc2ccccc2)C[C@@H](C)C(=O)/C=C/C(C)=C/[C@@H]1CO[C@@H]1O[C@H](C)[C@@H](O)[C@@H](OC)[C@H]1OC
Rattus norvegicus [1]
  Concentration: 0.5 µg/mL
[2]
  MIC: 0.25 µg/mL (≈ 0.289 µM)
Streptococcus pyogenes [3]
  ED50: 10 mg/kg
Rattus norvegicus [4]
  Concentration: 2.9 µg/mL
Rattus norvegicus [5]
  Concentration: 1.3 µg/mL
Streptococcus pyogenes [6]
  MIC: 0.25 µg/mL (≈ 0.289 µM)
Enterococcus faecium
  MIC: 8 µg/mL (≈ 9.24 µM)
Streptococcus pneumoniae [7]
  MIC: 2 µg/mL (≈ 2.31 µM)
Staphylococcus aureus [8]
  MIC: 0.25 µg/mL (≈ 0.289 µM)
Rattus norvegicus [9]
  Concentration: 4.2 µg/mL
Rattus norvegicus [10]
  Concentration: 2.5 µg/mL

## CC[C@H]1OC(=O)C[C@@H](O)[C@H](C)[C@@H](O[C@@H]2O[C@H](C)[C@@H](O)[C@H](N(C)C)[C@H]2O)[C@@H](CCN2C(=O)c3ccccc3C2=O)C[C@@H](C)C(=O)/C=C/C(C)=C/[C@@H]1CO[C@@H]1O[C@H](C)[C@@H](O)[C@@H](OC)[C@H]1OC
Streptococcus [11]
  MIC: 8 µg/mL (≈ 8.86 µM)
Streptococcus [12]
  MIC: 4 µg/mL (≈ 4.43 µM)
[2]
  MIC: 0.12 µg/mL (≈ 0.133 µM)
Staphylococcus aureus [13]
  MIC: 0.5 µg/mL (≈ 0.554 µM)
Haemophilus influenzae [14]
  MIC: 32 µg/mL (≈ 35.4 µM)
Mus musculus [15]
  Concentration: 2.1 µg/mL
Haemophilus influenzae [16]
  MIC: 32 µg/mL (≈ 35.4 µM)
Mus musculus [17]
  Concentration: < 0.1 µg/mL
Streptococcus pyogenes [3]
  ED50: 2.7 mg/kg
Streptococcus [18]
  MIC: 4 µg/mL (≈ 4.43 µM)
Streptococcus pneumoniae [19]
  MIC: > 128 µg/mL
Streptococcus [20]
  MIC: 32 µg/mL (≈ 35.4 µM)
[21]
  MIC: > 128 µg/mL
Streptococcus viridans
  MIC: > 128 µg/mL
Streptococcus pyogenes [6]
  MIC: 0.25 µg/mL (≈ 0.277 µM)
Staphylococcus aureus [22]
  MIC: 0.5 µg/mL (≈ 0.554 µM)
Mus musculus [23]
  Concentration: 0.9 µg/mL
Streptococcus sanguinis
  MIC: 2 µg/mL (≈ 2.21 µM)
Enterococcus faecium
  MIC: 8 µg/mL (≈ 8.86 µM)
Haemophilus influenzae [24]
  MIC: 32 µg/mL (≈ 35.4 µM)
Streptococcus [25]
  MIC: 0.5 µg/mL (≈ 0.554 µM)
Streptococcus pneumoniae [7]
  MIC: 2 µg/mL (≈ 2.21 µM)
Mus musculus [26]
  Concentration: 0.3 µg/mL
Streptococcus pyogenes [27]
  ED50: 15 mg/kg
Staphylococcus aureus [28]
  MIC: 0.5 µg/mL (≈ 0.554 µM)
Streptococcus [29]
  MIC: 8 µg/mL (≈ 8.86 µM)
Staphylococcus aureus [8]
  MIC: 0.12 µg/mL (≈ 0.133 µM)
Mus musculus [30]
  Concentration: 0.8 µg/mL
Staphylococcus aureus [31]
  MIC: 0.25 µg/mL (≈ 0.277 µM)
Mus musculus [32]
  Concentration: < 0.1 µg/mL
Streptococcus [33]
  MIC: 8 µg/mL (≈ 8.86 µM)
[34]
  MIC: 0.1 µg/mL (≈ 0.111 µM)
Staphylococcus aureus [35]
  MIC: 0.25 µg/mL (≈ 0.277 µM)
Streptococcus [36]
  MIC: 8 µg/mL (≈ 8.86 µM)

## CC[C@H]1OC(=O)C[C@@H](O)[C@H](C)[C@@H](O[C@@H]2O[C@H](C)[C@@H](O[C@H]3C[C@@](C)(O)[C@@H](O)[C@H](C)O3)[C@H](N(C)C)[C@H]2O)[C@@H](CCN2C(=O)c3ccccc3C2=O)C[C@@H](C)C(=O)/C=C/C(C)=C/[C@@H]1CO[C@@H]1O[C@H](C)[C@@H](O)[C@@H](OC)[C@H]1OC
Rattus norvegicus [1]
  Concentration: 0.5 µg/mL
[2]
  MIC: 1 µg/mL (≈ 0.955 µM)
Mus musculus [15]
  Concentration: 6.9 µg/mL
Haemophilus influenzae [16]
  MIC: > 128 µg/mL
Mus musculus [17]
  Concentration: 6 µg/mL
Streptococcus pyogenes [3]
  ED50: > 6.3 mg/kg
Rattus norvegicus [4]
  Concentration: 1.4 µg/mL
Mus musculus [37]
  Concentration: 1.3 µg/mL
Rattus norvegicus [5]
  Concentration: 1.6 µg/mL
Streptococcus pyogenes [6]
  MIC: 2 µg/mL (≈ 1.91 µM)
Enterococcus faecium
  MIC: > 128 µg/mL
Streptococcus pneumoniae [7]
  MIC: 32 µg/mL (≈ 30.6 µM)
Streptococcus pyogenes [27]
  ED50: 23 mg/kg
Staphylococcus aureus [8]
  MIC: 1 µg/mL (≈ 0.955 µM)
Rattus norvegicus [9]
  Concentration: 1.4 µg/mL
Rattus norvegicus [10]
  Concentration: 2.1 µg/mL
Mus musculus [30]
  Concentration: 1.6 µg/mL
Mus musculus [32]
  Concentration: 13.1 µg/mL
Mus musculus [38]
  Concentration: 2.4 µg/mL
Mus musculus [39]
  Concentration: 2.2 µg/mL

## CC[C@H]1OC(=O)C[C@@H](O)[C@H](C)[C@@H](O[C@@H]2O[C@H](C)[C@@H](O)[C@H](N(C)C)[C@H]2O)[C@@H](CCOc2ccc(CO)cc2)C[C@@H](C)C(=O)/C=C/C(C)=C/[C@@H]1CO[C@@H]1O[C@H](C)[C@@H](O)[C@@H](OC)[C@H]1OC
[2]
  MIC: 0.5 µg/mL (≈ 0.568 µM)
Haemophilus influenzae [16]
  MIC: 64 µg/mL (≈ 72.7 µM)
Streptococcus pyogenes [3]
  ED50: 5 mg/kg
Streptococcus pyogenes [6]
  MIC: 0.5 µg/mL (≈ 0.568 µM)
Enterococcus faecium
  MIC: 16 µg/mL (≈ 18.2 µM)
Streptococcus pneumoniae [7]
  MIC: 2 µg/mL (≈ 2.27 µM)
Streptococcus pyogenes [27]
  ED50: 44 mg/kg
Staphylococcus aureus [8]
  MIC: 0.5 µg/mL (≈ 0.568 µM)

— ChEMBL document CHEMBL1124186, “Synthesis and evaluation of tylosin-related macrolides modified at the aldehyde function: a new series of orally effective antibiotics” (1988)
